In brackets after ≈: the same amount, converted by molar mass. Like-named read-outs stand apart in the source and are kept apart here.
Legend:
[1] = Stability / PYR release in cell-free medium; format: physicochemical
Procedure, shortened: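 PYR measured colorimetrically: cell-free medium (R or nitrite-containing NR medium) mixed 1:1 with 0.01 M ferric nitrate in 0.1 N sulfuric acid and shaken 5–10 min at room temperature. Fe3+–PYR complex read by absorbance at 600 nm. Concentration taken from a linear sodium-PYR standard curve. Free PYR followed over 24 h (R medium) and 48 h (NR medium).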

[2] = system: methicillin-sensitive S. aureus; test: Antimicrobial spectrum MIC90, MSSA; format: cell-based; details: Staphylococcus aureus, 24 h
[3] = system: Mtb; format: cell-based, Mycobacterium tuberculosis
[4] = system: Mtb strain H37Rv; test: microbe, parasite or virus in culture; format: cell-based, Mycobacterium tuberculosis; details: for MBC: Mycobacterium tuberculosis, H37RV
[5] = target: T1, BlaC (Mycobacterium tuberculosis, UniProt P9WKD3); format: biochemical; details: 100 μM compound, 1 μM BlaC, 10 min
T1 sequence (P9WKD3 35-307): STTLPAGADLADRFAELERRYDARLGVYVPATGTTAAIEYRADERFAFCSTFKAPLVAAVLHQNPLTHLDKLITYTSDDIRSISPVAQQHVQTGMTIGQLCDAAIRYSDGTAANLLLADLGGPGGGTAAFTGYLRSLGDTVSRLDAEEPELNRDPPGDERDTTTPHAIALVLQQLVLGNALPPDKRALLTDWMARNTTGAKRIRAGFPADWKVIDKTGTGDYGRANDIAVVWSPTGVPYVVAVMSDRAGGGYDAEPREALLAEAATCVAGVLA

[6] = system: Mtb; details: 14-day exposure of hypoxic Mtb, plus clavulanate; cited from earlier work
[7] = system: luxAB (luciferase) containing strain of Mtb H37Rv; format: cell-based, Mycobacterium tuberculosis; details: hypoxic conditions, control

O=C(O)CSc1cccc[n+]1[O-] [Compound 10, 2-(carboxymethylthio)pyridine-N-oxide]
PYR release in cell-free medium ([1]; Fe3+-PYR complex, absorbance at 600 nm): not released

[O-][n+]1ccccc1S [PYR, pyrithione]
MIC90 [2]: 25 µM (≈ 3.18 µg/mL)
reduction of CFU of R Mtb [3]: > 5 orders of magnitude
time to reduce CFU of R Mtb by >5 orders of magnitude [3]: ≤ 24 h
stability of free PYR in the medium used for NR conditions ([1]; NR medium): largely disappeared over 48 h
stability of free PYR in the medium used for R conditions ([1]; R medium): at least 24 h
potency relative to cephalosporin 1a [4]: equipotent on a molar basis
MBC ([4]; read-out: MBC NR CARA): 1.25 µM (≈ 0.159 µg/mL)
MBC ([4]; read-out: MBC NR CARA + 25 μM Clav): 1.25 µM
MBC ([4]; read-out: MBC R CARA): 1.25 µM (≈ 0.159 µg/mL)
MBC ([4]; read-out: MBC R CARA + 25 μM Clav): 1.25 µM

CC(=O)OCC1=C(C(=O)O)N2C(=O)[C@@H](NC(=O)Cc3cccs3)[C@H]2SC1 [cephalothin]
UV-visible absorption spectrum after incubation with BlaC [5]: did not change

C[C@@H](O)[C@H]1C(=O)N2C(C(=O)O)=C(S[C@@H]3CN[C@H](C(=O)N(C)C)C3)[C@H](C)[C@H]12 [meropenem]
reduction in colony-forming units (CFUs) [6]: ca. 1 order of magnitude

CO[C@H]1/C=C/O[C@@]2(C)Oc3c(C)c(O)c4c(O)c(c(/C=N/N5CCN(C)CC5)c(O)c4c3C2=O)NC(=O)/C(C)=C\C=C\[C@H](C)[C@H](O)[C@@H](C)[C@@H](O)[C@@H](C)[C@H](OC(C)=O)[C@@H]1C [rifampicin]
activity in LORA [7]: lost activity
